ChEMBL document CHEMBL2021801, “Thienopyridine ureas as dual inhibitors of the VEGF and Aurora kinase families” (Bioorg Med Chem Lett, 2012)
Activity calls are given as the source filed them. The calls are words filed in the database; no cut-off is given here.

Legend:
Aurora kinase B [1] = molecular target: T1, Aurora kinase B (Homo sapiens, UniProt Q96GD4); conditions: NCI-H1229
Aurora kinase B [2] = molecular target: T1, Aurora kinase B; assay: Inhibition of Aurora B using 1 mM ATP by HTRF assay
[3] = molecular target: T2, Vascular endothelial growth factor receptor 2 (Homo sapiens, UniProt P35968); assay: Inhibition of KDR using 1 mM ATP by HTRF assay
T2 sequence (P35968 whole entry): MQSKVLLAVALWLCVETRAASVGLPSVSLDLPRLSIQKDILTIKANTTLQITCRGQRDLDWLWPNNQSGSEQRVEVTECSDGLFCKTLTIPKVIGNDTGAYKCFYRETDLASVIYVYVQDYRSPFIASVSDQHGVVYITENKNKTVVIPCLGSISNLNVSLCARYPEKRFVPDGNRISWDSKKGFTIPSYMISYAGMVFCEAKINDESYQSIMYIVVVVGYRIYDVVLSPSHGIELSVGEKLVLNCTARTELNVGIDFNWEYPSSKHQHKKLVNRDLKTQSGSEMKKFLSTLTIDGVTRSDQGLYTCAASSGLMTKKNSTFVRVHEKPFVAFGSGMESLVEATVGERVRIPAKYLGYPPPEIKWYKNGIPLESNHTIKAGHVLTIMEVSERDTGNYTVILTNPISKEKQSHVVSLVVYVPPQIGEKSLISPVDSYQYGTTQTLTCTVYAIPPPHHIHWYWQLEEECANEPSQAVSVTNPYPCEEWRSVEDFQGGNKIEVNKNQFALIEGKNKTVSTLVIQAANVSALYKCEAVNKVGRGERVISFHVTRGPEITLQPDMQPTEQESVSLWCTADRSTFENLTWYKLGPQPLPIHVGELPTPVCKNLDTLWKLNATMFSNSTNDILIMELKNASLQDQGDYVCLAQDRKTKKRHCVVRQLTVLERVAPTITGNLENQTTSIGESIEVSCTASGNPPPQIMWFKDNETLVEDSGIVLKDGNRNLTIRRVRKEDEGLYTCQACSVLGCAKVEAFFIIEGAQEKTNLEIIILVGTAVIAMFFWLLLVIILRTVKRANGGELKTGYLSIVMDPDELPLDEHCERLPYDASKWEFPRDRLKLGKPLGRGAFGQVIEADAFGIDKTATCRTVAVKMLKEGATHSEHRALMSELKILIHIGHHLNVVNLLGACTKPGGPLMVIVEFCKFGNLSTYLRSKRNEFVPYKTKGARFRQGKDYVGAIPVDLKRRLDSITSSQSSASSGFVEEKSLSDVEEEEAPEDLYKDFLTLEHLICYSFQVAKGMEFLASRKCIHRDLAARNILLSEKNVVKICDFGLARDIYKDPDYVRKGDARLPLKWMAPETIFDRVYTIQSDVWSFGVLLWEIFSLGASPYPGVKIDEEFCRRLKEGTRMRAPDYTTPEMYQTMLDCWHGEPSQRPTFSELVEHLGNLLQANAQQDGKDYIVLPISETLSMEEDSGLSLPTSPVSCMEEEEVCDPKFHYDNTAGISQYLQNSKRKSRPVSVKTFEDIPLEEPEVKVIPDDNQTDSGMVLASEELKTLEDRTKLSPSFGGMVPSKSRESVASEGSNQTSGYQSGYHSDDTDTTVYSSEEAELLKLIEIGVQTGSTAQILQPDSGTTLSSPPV

[4] = molecular target: T2, Vascular endothelial growth factor receptor 2; assay: Inhibition of human KDR phosphorylation expressed in mouse NIH3T3 cells; type: cell-based
Mus musculus [5] = assay: In vivo inhibition of KDR in po dosed mouse assessed as estradiol-induced uterine edema; type: functional
[6] = Oral bioavailability in CD1 (ICR) mouse at 10 mg/kg; type: ADME, organism-based; conditions: in vivo
[7] = Half life in CD1 (ICR) mouse at 3 mg/kg, iv; type: ADME, organism-based; parameters: dose 3 mg/kg, route intravenous; conditions: in vivo
[8] = AUC in CD1 (ICR) mouse at 10 mg/kg, po; type: ADME, organism-based; parameters: dose 10 mg/kg, route oral; conditions: plasma
Cytochrome P450 3A4 [9] = molecular target: T3, Cytochrome P450 3A4 (Homo sapiens, UniProt P08684); assay: Inhibition of CYP3A4; type: ADME
T3 sequence (P08684 whole entry): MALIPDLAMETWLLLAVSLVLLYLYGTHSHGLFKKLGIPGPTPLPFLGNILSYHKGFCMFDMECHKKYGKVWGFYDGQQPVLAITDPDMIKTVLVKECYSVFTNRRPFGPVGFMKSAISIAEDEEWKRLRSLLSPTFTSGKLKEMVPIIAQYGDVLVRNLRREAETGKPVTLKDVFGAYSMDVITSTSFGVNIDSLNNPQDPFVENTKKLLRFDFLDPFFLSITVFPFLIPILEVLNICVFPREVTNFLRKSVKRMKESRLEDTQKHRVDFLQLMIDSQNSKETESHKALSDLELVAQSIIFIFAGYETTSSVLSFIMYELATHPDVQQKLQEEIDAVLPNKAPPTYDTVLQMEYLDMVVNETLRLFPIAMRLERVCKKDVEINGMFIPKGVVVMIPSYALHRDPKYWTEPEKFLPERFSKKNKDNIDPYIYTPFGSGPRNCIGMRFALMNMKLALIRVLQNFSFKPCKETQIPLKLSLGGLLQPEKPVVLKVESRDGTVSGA

[10] = Volume of distribution in CD1 (ICR) mouse at 3 mg/kg, iv; type: ADME, organism-based; parameters: dose 3 mg/kg, route intravenous; conditions: in vivo
HT-1080 = assay: Antitumor activity against human HT1080 cells xenografted in mouse assessed as tumor growth inhibition at 10 mg/kg, po qd; type: functional; conditions: read-out: GI
[11] = Clearance in CD1 (ICR) mouse at 3 mg/kg, iv; type: ADME, organism-based; parameters: dose 3 mg/kg, route intravenous; conditions: in vivo
Cytochrome P450 3A4 [12] = molecular target: T3, Cytochrome P450 3A4; assay: Inhibition of CYP3A4 preincubated for 15 mins; type: ADME
Cytochrome P450 3A4 [13] = molecular target: T3, Cytochrome P450 3A4; assay: Inhibition of CYP3A4 up to 10 uM; type: ADME
Mus musculus [14] = assay: In vivo inhibition of KDR in mouse assessed as estradiol-induced uterine edema up to 30 mg/kg, po; type: functional, organism-based; parameters: dose 30 mg/kg
Procedure, shortened: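 Estradiol-induced uterine edema model in mice, a readout of acute in vivo KDR activity. Compound is given orally and ED50 is reported in mg/kg po. Procedure follows the cited reference.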

T1 sequence (Q96GD4 whole entry): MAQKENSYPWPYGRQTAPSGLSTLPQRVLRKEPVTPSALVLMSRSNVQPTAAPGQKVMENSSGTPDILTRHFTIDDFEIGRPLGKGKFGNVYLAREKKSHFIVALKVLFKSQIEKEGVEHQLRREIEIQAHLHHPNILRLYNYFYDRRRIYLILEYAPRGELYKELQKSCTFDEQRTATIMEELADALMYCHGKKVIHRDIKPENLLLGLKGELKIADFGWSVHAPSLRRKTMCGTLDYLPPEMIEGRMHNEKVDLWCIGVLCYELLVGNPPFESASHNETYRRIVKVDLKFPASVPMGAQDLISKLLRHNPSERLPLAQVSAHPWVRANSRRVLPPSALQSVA

Compound | EC15 (Aurora kinase B [1]) | IC50 (Aurora kinase B [2]) | IC50 [3] | IC50 [4] | ED50 (Mus musculus [5]) | other results
Cc1cccc(NC(=O)Nc2ccc(-c3csc4c(-c5cc[nH]c5)cnc(N)c34)cc2)c1 | 389 nM | 68 nM | 4 nM | 1 nM | – | –
Cc1ccccc1NC(=O)Nc1ccc(-c2csc3c(-c4cnn(C)c4)cnc(N)c23)cc1 | 2 nM | 8 nM | 2 nM | – | 3.5 mg/kg | –
Cc1cccc(NC(=O)Nc2ccc(-c3csc4c(-c5cc[nH]n5)cnc(N)c34)cc2)c1 | 161 nM | 66 nM | 6 nM | 3 nM | – | –
CNC(=O)c1cnc(N)c2c(-c3ccc(NC(=O)Nc4cccc(C)c4)cc3)csc12 | 46 nM | 13 nM | – | 1 nM | – | –
Cc1cccc(NC(=O)Nc2ccc(-c3csc4ccnc(N)c34)cc2)c1 | 4140 nM | – | – | – | – | Activity (Mus musculus [14]): inactive; bioavailability [6]: 18%; half-life [7]: 0.3 h; AUC [8]: 450 ng·h/mL; Vd [10]: 1.7 L/kg; clearance [11]: 66.7 mL/min/kg
Cc1cccc(NC(=O)Nc2ccc(-c3csc4c(-c5cn[nH]c5)cnc(N)c34)cc2)c1 | 31 nM | 8 nM | – | – | – | –
Cc1cccc(NC(=O)Nc2ccc(-c3csc4c(-c5ccoc5)cnc(N)c34)cc2)c1 | > 300 nM | 100 nM | 8 nM | 14 nM | – | –
CNC(=O)/C=C/c1cnc(N)c2c(-c3ccc(NC(=O)Nc4cccc(C)c4)cc3)csc12 | 87 nM | 80 nM | 6 nM | 22 nM | – | –

The next lines start with results.

EC15 (Aurora kinase B [1]) | IC50 (Aurora kinase B [2]) | IC50 [3] | IC50 [4] | Compound | ED50 (Mus musculus [5]) | other results
6 nM | 9 nM | – | – | Cn1cc(-c2cnc(N)c3c(-c4ccc(NC(=O)Nc5cccc(F)c5)cc4)csc23)cn1 | 0.3 mg/kg | bioavailability [6]: 78%; half-life [7]: 3.6 h; AUC [8]: 44000 ng·h/mL; IC50 (Cytochrome P450 3A4 [9]): 7900 nM; Vd [10]: 0.9 L/kg; inhibition in vivo at 10 mg/kg (HT-1080): > 70%; clearance [11]: 3.33 mL/min/kg; IC50 (Cytochrome P450 3A4 [12]): 2700 nM
– | 529 nM | 25 nM | – | CC(C)CCn1cc(-c2cnc(N)c3c(-c4ccc(NC(=O)Nc5cccc(F)c5)cc4)csc23)cn1 | – | –
4 nM | 31 nM | – | – | CCCn1cc(-c2cnc(N)c3c(-c4ccc(NC(=O)Nc5cccc(F)c5)cc4)csc23)cn1 | 1.5 mg/kg | bioavailability [6]: 52%; half-life [7]: 0.8 h; AUC [8]: 5260 ng·h/mL; Vd [10]: 1.2 L/kg; inhibition (INH) (Cytochrome P450 3A4 [13]): < 20%; inhibition in vivo at 10 mg/kg (HT-1080): > 70%; clearance [11]: 16.7 mL/min/kg
27 nM | 48 nM | 8 nM | – | Cn1cc(-c2cnc(N)c3c(-c4ccc(NC(=O)Nc5ccc(Cl)cc5)cc4)csc23)cn1 | 0.3 mg/kg | –
1 nM | 5 nM | 6 nM | – | CN1CCC(n2cc(-c3cnc(N)c4c(-c5ccc(NC(=O)Nc6cccc(F)c6)cc5)csc34)cn2)C1=O (stereo not given) | 0.4 mg/kg | –
55 nM | – | – | – | Cc1cccc(NC(=O)Nc2ccc(-c3csc4c(-c5cnn(C)c5)cnc(N)c34)cc2)c1 | 1 mg/kg | bioavailability [6]: 59%; half-life [7]: 1.5 h; AUC [8]: 5640 ng·h/mL; Vd [10]: 2.3 L/kg; inhibition in vivo at 10 mg/kg (HT-1080): > 70%; clearance [11]: 18.3 mL/min/kg
413 nM | 23 nM | 2 nM | – | Cn1cc(-c2cnc(N)c3c(-c4ccc(NC(=O)Nc5cccc(C(N)=O)c5)cc4)csc23)cn1 | > 10 mg/kg | –
